CHRM1 PAM: human M1 muscarinic receptor positive allosteric modulators, primary screen, CHO-K1 cells, Fluo-8 calcium fluorescence, 1536-well; Muscarinic acetylcholine receptor M1 (Homo sapiens), P11229; CHO-K1 hM1, ACh EC20; 0% = ACh EC20, 100% = maximal ACh; activation, % at 3 µM; hit rate 0.088% among 360,000; AID 588819, 2011; in the data active = activation above about 19%, passing the limit was not always enough
M5 antag: human M5 muscarinic receptor antagonists, primary screen, CHO cells, Fluo-8 calcium fluorescence | Muscarinic acetylcholine receptor M5 (Homo sapiens), P08912 | CHO-hM5 cells, ACh EC80 | inhibition, % at 3 µM | hit rate 0.59% among 360,000 | AID 624040, 2012;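 active = inhibition above a per-plate cutoff, the mean of that plate's test compounds plus 3 SD, cut at about 27% in these data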
Target sequence (P08912 whole entry, looked up): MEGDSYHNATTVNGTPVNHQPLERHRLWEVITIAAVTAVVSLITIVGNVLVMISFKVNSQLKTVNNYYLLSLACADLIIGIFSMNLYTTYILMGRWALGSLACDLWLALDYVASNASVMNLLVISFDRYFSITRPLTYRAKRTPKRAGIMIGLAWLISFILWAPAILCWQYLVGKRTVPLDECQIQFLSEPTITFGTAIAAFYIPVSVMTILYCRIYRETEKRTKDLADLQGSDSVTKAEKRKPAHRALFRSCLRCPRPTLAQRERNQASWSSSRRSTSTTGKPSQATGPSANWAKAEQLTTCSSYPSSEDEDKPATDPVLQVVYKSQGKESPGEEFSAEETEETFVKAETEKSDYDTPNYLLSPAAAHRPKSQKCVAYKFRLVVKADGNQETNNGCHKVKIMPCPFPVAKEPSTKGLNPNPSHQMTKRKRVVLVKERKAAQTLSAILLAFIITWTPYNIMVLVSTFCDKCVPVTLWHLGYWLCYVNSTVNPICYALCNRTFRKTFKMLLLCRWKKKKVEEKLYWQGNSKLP
M1 ag: human M1 muscarinic receptor agonists, primary screen, Fluo-8 calcium fluorescence, CHO-K1 cells, HTS; Muscarinic acetylcholine receptor M1 (Homo sapiens), P11229; CHO-K1 hM1, agonist mode; 0% DMSO, 100% acetylcholine EC100; hit rate 0.33% among 360,000; activation, % at 3 µM;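 active = activation above the run's mean compound activation plus 3 SD, cut at about 16% in these data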;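 also: peak over basal fluorescence ratio within a 140 s kinetic read after compound addition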
CHRM5 PAM: human M5 muscarinic receptor positive allosteric modulators, primary screen, CHO-K1 cells, Fluo-8 calcium fluorescence; activation, % at 3 µM; hit rate 0.3% among 360,000; CHO-K1 hM5, ACh EC20 PAM; 0% = ACh EC20, 100% = ACh EC100;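 active = activation above the run cutoff, the mean activation of all test compounds plus 3 SD, cut at about 18% in these data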
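Measured by: Fluo-8 calcium fluorescence; material: human M5 receptor in CHO-K1 cells; schedule: Post-acetylcholine fluorescence recording 140 s; benchmarks: low control EC20 acetylcholine (0%), high control EC100 acetylcholine (100%); read-out: Max/basal fluorescence ratio as % of EC20–EC100 ACh window; compound: single dose, 3 µM nominal final test concentration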
M1 antag: human M1 muscarinic receptor antagonists, primary screen, CHO-K1 cells, Fluo-8 calcium fluorescence, 1536-well. AID 588852, 2011. inhibition, % at 3 µM. CHO-K1 hM1, ACh EC80 antagonist. hit rate 1.3% among 360,000. Muscarinic acetylcholine receptor M1 (Homo sapiens), P11229;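 active = percent inhibition above its own plate's cutoff, namely the mean of that plate's compound wells plus 3 SD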;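 also: peak over basal fluorescence ratio during 140 s after agonist addition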
CHRM5 agonist: human M5 muscarinic receptor agonists, primary screen, CHO-K1 cells, Fluo-8 calcium fluorescence | Muscarinic acetylcholine receptor M5 (Homo sapiens), P08912 | CHO-K1 hM5 cells; 0% DMSO wells, 100% maximal acetylcholine response | activation, % at 3 µM | hit rate 0.19% among 360,000;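 active = activation above the run's mean over test compounds plus 3 SD, cut at about 23% in these data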;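 also: signal is peak over basal fluorescence ratio across the kinetic read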
Of the large screens only hits and unclear results are named; the others gave an inactive call. Hits are enriched below; roughly 2.2% of the tested compounds scored in any of these assays.

CC(Oc1ccc(Cl)cc1)C(=O)Nc1ccc(S(=O)(=O)N2CCOCC2)cc1 (stereo unspecified)	M1 ag 38, CHRM5 agonist 38
Cc1ccc(NC(=O)COC(=O)CCc2nc3ccccc3c(=O)[nH]2)cc1Cl	none
Cc1ccc(SC[C@H](c2ccccc2)N2CCN(C)CCC2=O)cc1	M1 antag 32.7
COc1ccc(NC(=O)NC2CCCCCCC2)cc1OC	CHRM5 PAM 22.4
C1CCN(C2CCN(c3nc4nonc4nc3N3CCSCC3)CC2)C1	M1 antag 27
Cc1ccc(-c2noc(C3CCCN(C(=O)c4c(F)cccc4F)C3)n2)cc1 (stereo unspecified)	none
CCNC(=O)C1(C)CCN(C(=O)c2ccc(OC(F)F)cc2)C1 (stereo unspecified)	none
C#CCOCCOCCOCCNc1nc(N2CCN(C(=O)CCCCCCCCCCNC(=O)[C@@H](CCC(=O)O)n3cc(CCCCCN)nn3)CC2)nc(N2CCN(C(=O)CCCCCCCCCCNC(=O)[C@H](CCCCN)n3cc(C[C@@H](C)CC)nn3)CC2)n1	M1 ag 20
COC(=O)C(Cc1ccc(OC(=O)c2ccc(Cl)cc2)cc1)N1Cc2ccccc2C1=O (stereo unspecified)	M5 antag 29.8, M1 antag 20.9
C/C(=N\NC(=O)c1c(C)nc2ccccn12)c1ccco1	none
Cc1cccc(-n2c(C)cc(/C=N/n3cnnc3)c2C)c1	M1 antag 70
O=C(COC(=O)c1cccc(OC(F)F)c1)Nc1cc(S(=O)(=O)N2CCCC2)ccc1Cl	none
Cc1ccc(C(=O)OCC(=O)NNC(=O)c2ccccc2)c(O)c1	none
CC(=O)N1c2ccc(S(=O)(=O)N3CCC(C(=O)N4CCN(c5cc(Cl)ccc5C)CC4)CC3)cc2CC1C (stereo unspecified)	M5 antag 28, M1 antag 48
CC1(N(O)/C=C2\C=CC=CC2=O)CCCCC1=O (stereo unspecified)	none
CC1CN(CCOc2cccc(Oc3ccccc3)c2)CC(C)O1 (stereo unspecified)	none
COc1cccc(NC(=O)Nc2ccncc2)c1	none
CCOC(=O)c1c(NC(=O)c2ccco2)sc2c1CCCCC2	none
O=C(O)C1=C[C@H](c2cccs2)C[C@H](OCc2ccc(CO)cc2)O1	none
CCN=C1SC(CC(=O)Nc2ccc3c(c2)OCO3)C(=O)N1CC (stereo unspecified)	M1 antag 28
CCn1nc(C)c(CN2CCCC(C(=O)c3cccc(OC(C)C)c3)C2)c1C (stereo unspecified)	M1 antag 95.3
Cc1c(C(=O)NCc2cccs2)sc(=O)n1Cc1ccc(S(=O)(=O)N(C)C)cc1	none
Cc1cccc2sc(N(CCCN(C)C)C(=O)c3ccco3)nc12	M5 antag 49.0, M1 antag 75.6
COc1ccc(N(C)S(=O)(=O)c2cccc(C(=O)OCC(=O)NCc3ccccc3OC)c2)cc1	M1 antag 25
O=C(CSc1nc2ccccc2c(=O)[nH]1)c1ccccc1	none
COc1ccc(Cc2nnc(NC(=O)C(C)C)s2)cc1	none
COc1ccc(-c2coc3c(C(=O)Nc4ccc(OC)nc4)cccc23)c(C)c1	none
CN1CCN(c2nc3c(c(=O)n(C)c(=O)n3C)n2Cc2ccccc2Cl)CC1	M1 antag 57
CCOC(=O)C1(CCc2ccccc2)CCN(C(=O)C2CCOCC2)CC1	none
Cn1c(=O)c(NCCc2ccccc2)c2c3c(cccc31)C(=O)c1ccccc1-2	M5 antag 74, M1 ag 166, M1 antag 80, CHRM5 agonist 93
Fc1ccc(CNC(=S)Nc2ccc(Cl)cc2)cc1	M5 antag 31
O=C(c1c(F)cccc1F)N1CCCC(c2nc(-c3ccc(Cl)cc3)no2)C1 (stereo unspecified)	M5 antag 28
O=C(Cc1ccccc1)Nc1ccccc1Oc1ccccc1	none
Cc1nn(-c2ccccc2)c(C)c1C(=O)OC(C)C(=O)NC1CCCCC1C (stereo unspecified)	M1 antag 29.6
Cc1cc[n+](CC(=O)c2cc3ccccc3oc2=O)cc1	M1 antag 59.4
N#CCC(=O)N1CCN(C(c2ccccc2)c2ccccc2)CC1	none
CCOCCC(=O)Nc1ccc2c(c1)c(=O)n(C)n2Cc1cccc(C(F)(F)F)c1	CHRM1 PAM 32
Cc1ccc(SCc2[nH]nc3c2C2(C(=O)Nc4ccc([N+](=O)[O-])cc42)C(C#N)=C(N)O3)cc1 (stereo unspecified)	CHRM5 PAM 25
O=C(CN1CCCCCC1)N1c2ccccc2Sc2ccccc21	M5 antag 93.8, M1 antag 99.3
COc1ccc(C(CNC(=O)c2cccc(S(=O)(=O)Nc3ccc(C)cc3)c2)N2CCCCC2)cc1 (stereo unspecified)	none
C=C(Cl)COc1ccc2c(CC)cc(=O)oc2c1	none
Cc1c(CCOC(=O)c2ccccc2)sc[n+]1CC(=O)c1ccc(Br)cc1	M5 antag 28, M1 antag 77
Nc1ccn(Cc2cccc(F)c2)n1	none
COc1cccc(/C=N/n2c(-c3n[nH]c4c3CCC4)n[nH]c2=S)c1OC	M1 antag 76
CCC(C(=O)OCC(=O)C1(O)CCC2C3CCC4=CC(=O)CCC4(C)C3C(O)CC21C)C(C)C (stereo unspecified)	M1 antag 84
CCc1cc2c(=O)n(CCCOC)c(SCC(=O)Nc3oc(C)c4c(C)n[nH]c(=O)c34)nc2s1	none
COC(=O)C(Cc1ccc(OC(=O)c2ccc(C(F)(F)F)cc2)cc1)N1Cc2ccccc2C1=O (stereo unspecified)	M1 antag 35.5
CCCCn1nnnc1C(c1cc2ccccc2o1)N1CCN(C/C=C/c2ccccc2)CC1 (stereo unspecified)	M1 antag 56
Cn1ncc(C#N)c1/N=C/N1CCCCCC1	none
COc1ccc(Cl)cc1N(C(=O)c1ccco1)C(C(=O)NC1CCCC1)c1ccncc1 (stereo unspecified)	none
O=C(CN1CCOCC1)Nc1ccccc1C(=O)O	none
CCOC(=O)C1=C(C)N(CCCC(=O)O)C(=O)NC1c1ccccc1 (stereo unspecified)	none
Cc1cc(OCC(=O)Nc2cccc(S(=O)(=O)N3CCCCC3)c2)ccc1Cl	none
Cc1cc(/C=N/n2cnnc2)c(C)n1-c1ccc2c(c1)OCO2	none

High-throughput results: PubChem, The Scripps Research Institute Molecular Screening Center
